Assay outcomes (PubChem BioAssay)
This is a sample that favours compounds with a hit; in the whole collection about 0.95% have one here.
CAL PDZ FP-1 – human CAL PDZ-peptide interaction inhibition | inhibition, % at 20 µM | purified CAL PDZ, TMR-peptide fluorescence polarization, 1 h | AID 504414 | hit rate 0.02% among 330,000;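 active = highest replicate inhibition of at least 40%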;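 note: plate controls were DMSO neutral control wells for no effect and unlabeled competitor peptide control wells for full effect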
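material = purified tagged CAL PDZ domain construct (CerCALP) | compound dosing = 20 µM, one dose | times = 1 h at RT | measured by = fluorescence polarization from S- and P-plane intensities, G-factor corrected | read-out = inhibition from polarization loss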
miR122 inh – inhibitors of miR-122 in Huh7 cells; Huh7 miR-122 Renilla luciferase sensor, 48 h; neutral wells = 0, positive control = 100; activation (reporter increase), % at 12.5 µM; hit rate 0.3% among 340,000; AID 602342;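 active = mean replicate activation score at least 90 and every replicate individually at or above 90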;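 note: higher luciferase means less miR-122 activity so hits act as miR-122 inhibitors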
PvdQ acylase – blocks Pseudomonas aeruginosa PvdQ acylase activity. purified PvdQ acylase, fluorescence plate reader. inhibition, % at 10 µM. hit rate 0.063% among 340,000; in the data active = inhibition above about 30%, passing the limit was not always enough;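 note: 0% = vehicle neutral wells and 100% = reference inhibitor wells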
CAL PDZ FP-2 – blocks peptide binding to the human CAL PDZ domain; purified CAL PDZ, TMR-peptide fluorescence polarization, 1 h; inhibition, % at 24.9 µM; hit rate 0.92% among 300,000;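 active = mean inhibition of at least 30% with at least half of replicates also reaching 30%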;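 note: 0% = DMSO neutral control and 100% = excess unlabeled competitor peptide PRC23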
Starred values were filed as active, the others as inactive; x = not tested or not shown; [ ] = another dose, or the depositor's remark.

SMILES	CAL PDZ FP-1	miR122 inh	PvdQ acylase	CAL PDZ FP-2
Cc1ccc(CN2CCSc3ccc(C(=O)NCc4cccnc4)cc32)cc1	-1.0	155.4*	-6.2	-4.7
CCOc1cc(CNCCc2ccccc2)ccc1OCC(=O)NC(C)(C)C	-1.0	-2.2	-11.2	0.0
CC(C)NC(=O)NC(=O)CSc1nnc(-c2c[nH]c3ccccc23)o1	-2.3	-0.4	10.6	-0.2
CC1CCCC(NCC(O)COC(c2ccc(F)cc2)c2ccc(F)cc2)C1C (stereo not given)	10.3	-4.9	-21.0	-5.5
COc1ccc(NS(=O)(=O)c2ccc(/C=C/C(=O)O)cc2)cc1S(=O)(=O)N1CCOCC1	0.0	2.2	-7.5	43.7*
CC1CCC(C(C)C)C(OCC(O)CNC(C)(C)C)C1 (stereo not given)	-0.4	x	-18.2	80.0*
CC(C)(C)NC(=O)CSc1nnc(-c2ccncc2)n1Cc1ccccc1	-0.6	0.1	-13.2	-6.2
Cc1ccc(NC(=O)COC(=O)CN2CCCCCC2=O)cc1C	-2.0	x	-1.1	-4.8
CCOc1ccc(C(=O)/C=C/c2ccc(OC)c(OC)c2)cc1	-1.5	x	-8.7	60.5*
CCn1nnc(NC(=O)C(C)(c2ccccc2)c2ccccc2)n1	-0.1	-0.3	-10.8	x
C=CCN1C(=O)C(CC(=O)Nc2ccccc2)SC1=Nc1c(C)n(C)n(-c2ccccc2)c1=O (stereo not given)	-4.1	-3.7	5.4	-2.1
N#Cc1ccc(NC(=S)N2CCC3CC2c2cc(-c4ccc5c(c4)OCO5)ccc23)cc1 (stereo not given)	x	109.7*	x	x
CCOc1ccc(-n2c(C)c3c(C)nnc(C)c3c2C)cc1	x	-4.1	x	x
COc1ccc(/C=C/CN2CCCC(CO)(Cc3cccc(Cl)c3)C2)cc1 (stereo not given)	-2.0	-10.6	-13.1	54.4*
CN(C(=O)Cn1cc(C(F)(F)F)cc(Cl)c1=O)C1CCS(=O)(=O)C1 (stereo not given)	-1.9	0.3	-9.9	-2.2
C=CCn1c(SCC(=O)NCC2CCCO2)nnc1-c1ccncc1 (stereo not given)	-0.6	0.3	7.0	-3.1
CN(C)c1ccc(N=c2sc3ccccc3n2C)cc1	2.6	-2.9	-3.6	-0.6
Cc1ccc(-c2nc3ccsc3c(=O)o2)cc1	-1.3	2.6	66.3*	12.5
COc1ccccc1N(C(C)=O)c1nc(C)cc(C)c1C#N	-0.8	-4.1	-15.9	30.9*
CCOC(=O)C1=C(c2ccccc2)NC(SCC(=O)Nc2ccc(C)cc2)=C(C#N)C1c1ccco1 (stereo not given)	-0.5	6.4	-7.1	7.2
Cc1noc(C)c1CSc1nc2[nH]ncc2c(=O)n1-c1ccccc1	-2.5	23.7	-8.9	3.1
Cc1ccc(S(=O)(=O)N(C)C)cc1NC(=O)C(C)OC(=O)C1CCC1 (stereo not given)	-4.1	x	-8.3	8.4
Cc1nc(NCCCN2CCOCC2)c2cnn(-c3ccccc3)c2n1	-0.6	-10.0	-9.4	36.0*
C[C@@H]1CN([C@H](C)CO)C(=O)Cc2cc(N(C)C)ccc2O[C@@H]1CN(C)Cc1ccc(C(=O)Nc2ccccc2N)cc1	x	130.4*[16.7 µM]	x	x
COc1ccc(C)cc1S(=O)(=O)NC1CCCCC1C (stereo not given)	x	132.5*	-8.6	-2.8
SMILES	CAL PDZ FP-1	miR122 inh	PvdQ acylase	CAL PDZ FP-2
CC1=C(C)C(=O)N(c2ccc(C(=O)O)cc2)C1=O	-0.3	x	-21.1	-3.0
O=C(CN1CCN(c2ccccc2F)CC1)NC(=O)NCc1ccco1	0.0	x	-6.1	44.1*
COc1ccc(-n2nc(C(=O)NCC(=O)N(C)Cc3ccccc3)c3ccccc3c2=O)cc1	-2.0	-8.3	-15.1	38.1*
Clc1ccc(OCCCc2nc(-c3ccncc3)no2)c(Cl)c1	x	-0.6	-7.6	33.4*
Cc1nn(Cc2ccc(Cl)c(Cl)c2)c(C)c1NC(=O)c1sc2ccccc2c1Cl	x	-32.3	-17.9	34.6*
O=C(O)Cc1sc(Nc2cccc3ccccc23)nc1-c1ccc(Cl)cc1	x	x	-14.7	61.8*
Cc1nc2ccc(NS(=O)(=O)c3c(C)c(C)cc(C)c3C)cc2s1	-2.8	124.9*	-7.4	2.6
COc1ccc(-n2nc(C(=O)NCC(=O)O)c3ccccc3c2=O)cc1	0.2	0.0	-10.1	0.6
C[C@@H]1CN([C@H](C)CO)C(=O)c2cc(N(C)C)ccc2O[C@H]1CN(C)Cc1ccc(C(=O)Nc2ccccc2N)cc1	x	111.7*[16.7 µM]	x	x
Cc1nnc(SCc2ccccc2C#N)n1-c1ccccc1	x	-7.3	-18.1	-5.1
COc1cc(/C=N/NC(=O)c2nnn(-c3nonc3N)c2-c2cccs2)ccc1O	-2.7	-6.6	7.9	-0.5
COc1ccc(-c2c(NC(C)=O)n(C)c3ccccc3c2=O)cc1	16.6	0.8	-10.9	45.0*
O=S(=O)(Nc1cccc2ncccc12)c1cccs1	-1.1	234.4*	4.5	-1.4
COc1ccc(-c2nn(CCC#N)cc2/C=N/O)cc1OC	8.6	x	-4.4	58.2*
COc1ccc(S(=O)(=O)NC2CCCCCC2)c(OC)c1	-4.7	28.9	-3.7	-1.5
C[C@H](CO)N1C[C@H](C)[C@@H](CN(C)Cc2ccc(Oc3ccccc3)cc2)Oc2c(NC(=O)c3ccncc3)cccc2C1=O	-1.2	110.9*[16.7 µM]	-25.5	-0.8
C[C@H]1CN([C@@H](C)CO)C(=O)c2cc(NC(=O)C3CCCCC3)ccc2O[C@@H]1CN(C)S(C)(=O)=O	x	-1.8[16.7 µM]	x	x
O=C(NCCCn1ccnc1)c1nn2c(C(F)(F)F)cc(-c3ccccc3)nc2c1Cl	-2.0	-5.6	51.1*	-1.1
COc1ccc(C2(c3ccc(OC)cc3)NC(=O)N(CC(=O)Nc3ccc(OC)c(OC)c3)C2=O)cc1	-0.6	-6.7	-5.7	51.2*
COCCn1c(N)c(N(Cc2ccccc2)C(=O)c2ccc(C#N)cc2)c(=O)[nH]c1=O	-4.6	-2.8	-17.9	-5.7
Cc1cccc2cc(-c3nc4ccc(C(=O)O)cc4[nH]3)c(=O)oc12	x	x	-13.9	80.8*
CC(=O)Nc1ccc(Nc2nnc(-c3ccc(C)c(S(N)(=O)=O)c3)c3ccccc23)cc1	1.2	x	-9.0	0.9
C/C(CC(=O)Nc1ccccn1)=N\NC(=O)c1ccccc1O	-2.6	261.6*	0.0	-2.6
Cc1ccc(CNC(=O)C(NS(=O)(=O)c2ccc3nc(C)sc3c2)C(C)C)cc1 (stereo not given)	0.1	0.8	-17.2	x
Cc1ccc(NC(=O)C(OC(=O)c2ccc(O)cc2)c2ccccc2)cc1Cl (stereo not given)	-1.7	2.3	-10.6	-3.3
COc1cc(C(=O)NNC(=O)c2ccc3c(c2)OCCO3)cc(OC)c1OC	-0.4	2.4	-21.4	92.0*
CCOc1ccc(CCNC(=O)CS(=O)Cc2nc(-c3ccc(OC)c(OC)c3)oc2C)cc1OCC (stereo not given)	-2.0	0.2	2.9	-0.7
C[C@H](CO)N1C[C@H](C)[C@@H](CN(C)Cc2ccc(Oc3ccccc3)cc2)Oc2c(NC(=O)C3CCOCC3)cccc2C1=O	x	100.0*[16.7 µM]	x	x
